The record followed here is ChEMBL document CHEMBL2346607, “Borrelidin analogues with antimalarial activity: design, synthesis and biological evaluation against Plasmodium falciparum parasites” (Bioorg Med Chem Lett, 2013).

Series [1] can be described thus: Cytotoxicity against human […] cells after 7 days by MTT assay. The format is cell-based. Conditions: 168 h. Summed up: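 Cytotoxicity was tested on MRC-5, a human diploid embryonic cell line. The value is reported as an IC50 in ng/mL.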
(In general: Tetrazolium dyes change colour on reduction, which living cells bring about.)

Series [2] can be described thus: Selectivity index, ratio of IC50 for human […] cells to IC50 for Plasmodium falciparum FCR-3. Conditions: […] cells (cytotoxicity) versus Plasmodium falciparum FCR-3, read-out: Ratio IC50. The format is toxicity, cell-based. The gist of the method:
(§1)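 SI is the MRC-5 cytotoxicity IC50 (ng/mL) divided by the antimalarial IC50 (ng/mL) against the FCR3 or K1 strain. Both IC50s come from the same in vitro test series.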

Series [3] in a line: Selectivity index, ratio of IC50 for human […] cells to IC50 for Plasmodium falciparum K1. The format is toxicity, cell-based. Conditions: MCR5 cells (cytotoxicity) versus Plasmodium falciparum K1, read-out: Ratio IC50. Summed up:
as §1

Series [4] has as its system Plasmodium falciparum. As to the kind of experiment: Antimalarial activity against Plasmodium falciparum FCR-3 infected in human erythrocytes after 72 hrs by lactate dehydrogenase assay. Conditions: FCR-3/Gambia. It is filed as functional, cell-based. The gist of the method:
(§2)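 In vitro assay against the P. falciparum strains K1 (drug-resistant) and FCR3 (drug-sensitive). The value is reported as an IC50 in ng/mL.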

Series [5] has as its system Plasmodium falciparum. In words: Antimalarial activity against Plasmodium falciparum K1 infected in human erythrocytes after 72 hrs by lactate dehydrogenase assay. It is filed as functional, organism-based. Conditions: K1, 72 h. Summed up:
as §2

In brackets after ≈: the same amount, converted by molar mass.

Consider `CC(=O)O[C@H]1CC(=O)O[C@H]([C@@H]2CCC[C@H]2C(=O)O)C/C=C/C=C(/C#N)[C@H](OC(C)=O)[C@@H](C)C[C@H](C)C[C@H](C)C[C@@H]1C`, for which the concentration for half-maximal inhibition (IC50) (usually the concentration needed to halve the response being measured) in series [1] was found to be 55.7 µg/mL (≈ 97.1 µM); with Plasmodium falciparum [4], 0.12 µg/mL (≈ 0.209 µM); in the series on Plasmodium falciparum [5] it was 0.107 µg/mL (≈ 0.186 µM). For the same compound, the values for the selectivity ratio in series [2] and in series [3] were 464 and 522, respectively.
Taken in the same sequence, the figures for `COC(=O)[C@@H]1CCC[C@H]1[C@@H]1C/C=C/C=C(/C#N)[C@H](O)[C@@H](C)C[C@H](C)C[C@H](C)C[C@H](C)[C@@H](O)CC(=O)O1` were 14.6 µg/mL (≈ 29 µM), 0.01 µg/mL (≈ 0.0199 µM), 0.01 µg/mL (≈ 0.0199 µM), 1460 and 1460.
Taken in the same sequence, the figures for `C[C@@H]1C[C@H](C)C[C@H](C)[C@@H](O)CC(=O)O[C@H]([C@@H]2CCC[C@H]2C(=O)O)C/C=C/C=C(/C#N)[C@H](O)[C@@H](C)C1` [BORRELIDIN] were 0.201 µg/mL (≈ 0.41 µM), 0.00088 µg/mL (≈ 0.0018 µM), 0.00093 µg/mL (≈ 0.0019 µM), 228 and 216.
